The nature of assay [1]: (§1) Growth inhibition of human HL-60(TB) cells at 10 uM after 48 hrs by SRB method. Format: functional. The settings on record: HL-60, 48 h, read-out: GI. The procedure, abridged: (§2)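 NCI single-dose primary screen at 10^-5 M, 48 h exposure. Cells grown in RPMI 1640 with 5% FBS and 2 mM L-glutamine. Suspension cells fixed in situ with TCA (final 16%), stained with SRB, absorbance read at 515 nm. Percent growth inhibition calculated against time-zero and untreated control plates.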

Assay [2] has as its system HL-60(TB). Described as §1. Format: functional. The procedure, abridged:
as §2

Each structure is given as a SMILES string. Calls of active or inactive are those of the source. The rule behind the calls is not given here.

For the molecule `Cc1nc(NC(=O)CN2CCN(c3nnc(-c4ccccc4)c4ccccc34)CC2)sc1C(=O)Nc1ccccc1`, in assay [1], the inhibition of growth at 10 µM was 83%.

In the case of `CCOC(=O)c1ccc(NC(=O)CN2CCN(c3nnc(-c4ccccc4)c4ccccc34)CC2)cc1`, the “growth inhibition (GI)” value in assay [2] is “Active”.

Values taken from ChEMBL document CHEMBL3751694, “1-Piperazinylphthalazines as potential VEGFR-2 inhibitors and anticancer agents: Synthesis and in vitro biological evaluation” (Eur J Med Chem, 2016).
